This is an account of results in ChEMBL document CHEMBL1122737, “5-[(Aminoalkyl)amino]-substituted anthra[1,9-cd]pyrazol-6(2H)-ones as novel anticancer agents. Synthesis and biological evaluation” (1984).

SMILES strings stand for the structures.

A short description of assay [1]: Compound was evaluated in vivo for the antitumor activity at a dose of 1.25 mg/kg & 3.75 mg/kg against mammary adenocarcinoma 16C to assess tumor growth delay (T-C). It is filed as functional, Mus musculus. In outline:
(§1)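 Mammary adenocarcinoma 16C is implanted sc in mice on day 0. Treatment is iv on days 1, 5 and 9, with dose per injection and total. Tumors are measured in two dimensions three times weekly to give growth delay (T − C, days) and gross log kill. Cured mice are excluded from these calculations.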

In assay [2] the test system is P388. The assay is described as follows: In vivo antitumor activity against P388 leukemia cells at a dose of 0.75 mg/kg as a single injection and 1.5 mg/kg as a total. It is filed as functional, Mus musculus. In outline:
(§2)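 Murine P388 leukemia, drug given ip on a q04d × 02 schedule (a slightly modified NCI protocol). Dose is listed per injection and as a total. Read-out is % T/C survival. Mice alive at 30 days count as cured and are left out of % T/C. Cured/tested counts are reported.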

Assay [3] can be described thus: In vivo antitumor activity at a single dose of 1.25 mg/kg & 3.75 mg/kg total against mammary adenocarcinoma 16C.
A short description of assay [4]: Compound was evaluated in vivo for the antitumor activity at a dose of 2.5 mg/kg & 7.5 mg/kg against mammary adenocarcinoma 16C to assess tumor growth delay (T-C). It is filed as functional, Mus musculus. In outline:
as §1

The subject of assay [5] is P388. The assay is described as follows: In vivo antitumor activity against P388 leukemia cells at a dose of 1.5 mg/kg as a single injection and 3 mg/kg as a total. It is filed as functional, Mus musculus. In outline: as §2
Assay [6] is described as follows: In vivo antitumor activity at a single dose of 2.5 mg/kg & 7.5 mg/kg total against mammary adenocarcinoma 16C.
A further assay concerns L1210. The assay can be described thus: Antitumor activity against L1210 lymphocytic cells in vitro. It is filed as functional. Conditions: Mus musculus, read-out: ID50 (the source's name).
The test system of assay [7] is P388. The assay is described as follows: In vivo antitumor activity against P388 leukemia cells at a dose of 25 mg/kg as a single injection and 50 mg/kg as a total. It is filed as functional, Mus musculus. Summed up: as §2
A short description of assay [8]: In vivo antitumor activity at a single dose of 6.5 mg/kg & 18.8 mg/kg total against mammary adenocarcinoma 16C. It is filed as functional, Mus musculus. In outline:
(§3)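 Mice were inoculated sc with mammary adenocarcinoma 16C on day 0 and given the agent (as the dihydrochloride salt) iv on days 1, 5 and 9. Tumors were measured in two dimensions three times weekly. Tumor growth delay (T − C, days) and gross log kill were derived, with cured mice excluded from these calculations.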

The nature of assay [9]: In vivo antitumor activity at a single dose of 6.5 mg/kg & 18.8 mg/kg total against mammary adenocarcinoma 16C to assess tumor growth delay (T-C). It is filed as functional, Mus musculus. Summed up: as §1
Assay [10] has as its system P388. The assay is described as follows: In vivo antitumor activity against P388 leukemia cells at a dose of 12.5 mg/kg (single injection) and 25 mg/kg (Total ). It is filed as functional, Mus musculus. Summed up: as §2
Assay [11] can be described thus: In vivo antitumor activity at a single dose of 12.5 mg/kg & 37.5 mg/kg total against mammary adenocarcinoma 16C to assess tumor growth delay (T-C). It is filed as functional, Mus musculus. Summed up: as §1
The nature of assay [12]: In vivo antitumor activity at a single dose of 12.5 mg/kg & 37.5 mg/kg total against mammary adenocarcinoma 16C. It is filed as functional, Mus musculus. In outline: as §3
Assay [13] deals with P388. The assay is described as follows: in vivo for the antitumor activity against P388 leukemia cells at a dose of 100 mg/kg (single injection) and 200 mg/kg (Total). It is filed as functional, Mus musculus. In outline: as §2
Assay [14] relates to P388. The assay can be described thus: Evaluated in vivo for the antitumor activity against P388 leukemia cells at a dose of 50 mg/kg (single injection) and 100 mg/kg (Total ). It is filed as functional, Mus musculus. In outline:
as §2

By T/C is commonly meant the ratio of treated to control. `O=C1c2c(O)ccc(O)c2C(=O)c2c(NCCNCCO)ccc(NCCNCCO)c21` [MITOXANTRONE]: the T-C in assay [1] amounted to 3 days; in [4] it was 4.1 days. The T/C is listed as 231% in the assay on P388 [2] and 278% in the assay on P388 [5]. Moreover, the Gross kill in [3] was determined as 0.8; in assay [6], 1.1.
With `O=C1c2c(O)cccc2-c2nn(CCNCCO)c3ccc(NCCNCCO)c1c23` [LOSOXANTRONE], the IC50 in the assay on L1210 is 5.13 nM. Moreover, the results for the T/C in the assay with P388 [7] and with P388 [10] were 248% and 219%, respectively. Moreover, the results for the Gross log kill in [8] and in assay [12] were 1.9 and 3.1, respectively. In addition, the T-C in assay [9] is 7 days; in assay [11], 11.4 days.
Take `O=C1c2cccc(O)c2-c2nn(CCNCCO)c3ccc(NCCNCCO)c1c23`: the T/C in the assay on P388 [13] was found to be 221%; in the assay with P388 [14], 172%.
